In data set [1] the target is T1, Human immunodeficiency virus type 1 integrase (Human immunodeficiency virus 1, UniProt Q7ZJM1). The experiment in a line: Inhibition of recombinant His6-tagged HIV-1 integrase 3' strand transfer activity.
The nature of data set [2]: Cytotoxicity against human MT4 cells. Format: cell-based.
Data set [3] in a line: Inhibition of recombinant His6-tagged HIV-1 integrase binding to FLAG-tagged LEDGF/p75 (unknown origin) interaction expressed in Escherichia coli BL21(DE3) at 20 uM treated 30 mins before LEDGF/p75 addition measured after 60 mins by quench assay. An outline of the steps:
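Emission-quench counter-screen run like the IN–LEDGF/p75 AlphaScreen, with FLAG-tagged GST (500 nM final) instead of both proteins. Same buffer, Ni-chelate donor and anti-FLAG acceptor beads, 1 h at 30 °C, acceptor emission read. Reported as percent inhibition at a single compound concentration.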

Data set [4] can be described thus: Inhibition of recombinant His6-tagged HIV-1 integrase binding to FLAG-tagged LEDGF/p75 (unknown origin) interaction expressed in Escherichia coli BL21(DE3) treated 30 mins before LEDGF/p75 addition measured after 60 mins by AlphaScreen assay. An outline of the steps: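 His6-IN (300 nM final) with compound for 30 min at 4 °C. FLAG-LEDGF/p75 (300 nM final) added for 60 min at 4 °C. Ni-chelate donor and anti-FLAG acceptor beads added, 1 h at 30 °C, light exposure minimized. Acceptor emission read. IC50 is the 50% inhibition of the interaction.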

Data set [5] concerns Human immunodeficiency virus 1. The experiment in a line: Antiviral activity against HIV1 infected in human MT4 cells assessed as virus-induced cytopathic effect by MTT assay. Format: functional, organism-based. Conditions: Human immunodeficiency virus 1, MT4. (In general: Protection from cytopathic effect is a common read-out in antiviral testing.)
Data set [6] concerns the target T1, Human immunodeficiency virus type 1 integrase. The experiment in a line: Inhibition of recombinant His6-tagged HIV-1 integrase 3' processing activity.

Experimental findings from ChEMBL document CHEMBL2417400, “Discovery of a novel 5-carbonyl-1H-imidazole-4-carboxamide class of inhibitors of the HIV-1 integrase-LEDGF/p75 interaction” (Bioorg Med Chem, 2013) are described below.

T1 sequence (Q7ZJM1 whole entry): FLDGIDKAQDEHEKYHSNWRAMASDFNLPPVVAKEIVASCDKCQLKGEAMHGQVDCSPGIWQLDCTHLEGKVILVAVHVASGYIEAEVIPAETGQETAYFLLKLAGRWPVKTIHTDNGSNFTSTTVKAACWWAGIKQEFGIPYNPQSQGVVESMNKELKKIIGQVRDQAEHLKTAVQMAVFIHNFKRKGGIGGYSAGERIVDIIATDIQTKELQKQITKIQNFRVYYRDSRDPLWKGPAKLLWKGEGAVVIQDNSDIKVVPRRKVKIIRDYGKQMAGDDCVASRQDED

As for `Cc1ccc(NC(=O)c2[nH]cnc2C(=O)NN)cc1`, the IC50 – broadly, the point on the concentration scale where inhibition reaches its midpoint – in data set [1] is above 20 µM; in data set [4] it was 16 µM; in data set [6], above 20 µM. For the same molecule, the CC50 (commonly the concentration at which the toxic effect on the cells reaches its halfway point) in data set [2] was above 20 µM. Also, in data set [3], the inhibition – broadly, the change of the read-out against control, counted positive when it falls – was below 50%. Further, the EC50 – broadly, the concentration at which the effect is half-maximal – in data set [5] is above 20 µM.

`O=C(Nc1ccccc1O)c1nc[nH]c1C(=O)N1CCNCC1`: the IC50 in data set [1], in data set [4] and in data set [6] was above 20 µM in each case. The CC50 in data set [2] was above 20 µM. In addition, the inhibition in data set [3] is below 50%. Further, the EC50 in data set [5] was above 20 µM.

On to `NNC(=O)c1[nH]cnc1C(=O)Nc1ccccn1`, for which the values for the IC50 in data set [1], in data set [4] and in data set [6] were above 20 µM, 0.4 µM and above 20 µM, respectively. Moreover, the CC50 in data set [2] is above 20 µM. For the same molecule, the inhibition in data set [3] is below 50%. The EC50 in data set [5] is above 20 µM.

For the molecule `CNC(=O)c1[nH]cnc1C(=O)Nc1ccccn1`, the IC50 in data set [1], in data set [4] and in data set [6] was above 20 µM in each case. In data set [2], this molecule showed a CC50 above 20 µM. The inhibition in data set [3] was below 50%. For the same molecule, the EC50 in data set [5] was above 20 µM.

`O=C(Nc1ccc(F)cc1)c1nc[nH]c1C(=O)O`: the figures for the IC50 in data set [1], in data set [4] and in data set [6] were above 20 µM, 10 µM and above 20 µM, respectively. Besides, the CC50 in data set [2] is above 20 µM. In addition, the inhibition in data set [3] is below 50%. Further, the EC50 in data set [5] was above 20 µM.

`O=C(Nc1ccccn1)c1nc[nH]c1C(=O)N1CCC(O)CC1`: the IC50 in data set [1], in data set [4] and in data set [6] was above 20 µM in each case. In data set [2], this molecule gave a CC50 above 20 µM. Further, in data set [3], the inhibition is below 50%. For the same molecule, the EC50 in data set [5] is above 20 µM.

Regarding `O=C(Nc1ccccn1)c1nc[nH]c1C(=O)N1CCOCC1`, the IC50 in data set [1], in data set [4] and in data set [6] was above 20 µM throughout. Further, the CC50 in data set [2] was above 20 µM. Further, the inhibition in data set [3] was below 50%. In addition, the 50% effective concentration (EC50) in data set [5] is above 20 µM.

On to `O=C(Nc1ccc([N+](=O)[O-])cc1)c1nc[nH]c1C(=O)O`, for which the half-maximal inhibitory concentration (IC50) in data set [1] is above 20 µM; in data set [4] it was 5.3 µM; in data set [6] it was above 20 µM. The same molecule returned a CC50 in data set [2] above 20 µM. Besides, the inhibition in data set [3] is below 50%. Also, the EC50 in data set [5] is above 20 µM.

In the case of `COC(=O)c1[nH]cnc1C(=O)Nc1ccc(F)cc1`, the IC50 in data set [1], in data set [4] and in data set [6] was above 20 µM in each case. Further, in data set [2], the CC50 is above 20 µM. Moreover, the inhibition in data set [3] is below 50%. The EC50 in data set [5] is above 20 µM.

For the molecule `O=C(Nc1ccccn1)c1nc[nH]c1C(=O)O`, the half-maximal inhibitory concentration (IC50) in data set [1] was above 20 µM; in data set [4] it was 13 µM; in data set [6], above 20 µM. Further, the CC50 in data set [2] is above 20 µM. In addition, the inhibition in data set [3] was below 50%. In addition, the EC50 in data set [5] was above 20 µM.

As to `O=C(Nc1ccccc1O)c1nc[nH]c1C(=O)N1CCC(O)CC1`, the IC50 in data set [1], in data set [4] and in data set [6] was above 20 µM each time. Further, the CC50 in data set [2] is above 20 µM. For the same molecule, the inhibition in data set [3] is below 50%. The EC50 in data set [5] is above 20 µM.

Take `Nc1ccc(NC(=O)c2nc[nH]c2C(=O)O)cc1`: the IC50 was above 20 µM in data set [1], 1 µM in data set [4] and above 20 µM in data set [6]. In data set [2], this molecule registered a CC50 above 20 µM. Besides, the inhibition in data set [3] was below 50%. Also, in data set [5], the EC50 is above 20 µM.

In the case of `O=C(NCc1ccc(F)cc1)c1nc[nH]c1C(=O)O`, the IC50 in data set [1], in data set [4] and in data set [6] was above 20 µM throughout. Moreover, in data set [2], the CC50 is above 20 µM. In addition, the inhibition in data set [3] was below 50%. Besides, the EC50 in data set [5] is above 20 µM.

Regarding `O=C(Nc1ccccn1)c1nc[nH]c1C(=O)N1CCNCC1`, the IC50 in data set [1], in data set [4] and in data set [6] was above 20 µM throughout. Also, the CC50 in data set [2] was above 20 µM. In addition, the inhibition in data set [3] was below 50%. The EC50 in data set [5] is above 20 µM.

Turning to `O=C(Nc1ccccc1O)c1nc[nH]c1C(=O)N1CCOCC1`, the IC50 in data set [1], in data set [4] and in data set [6] was above 20 µM throughout. In addition, in data set [2], the CC50 is above 20 µM. Moreover, in data set [3], the inhibition is below 50%. The EC50 in data set [5] is above 20 µM.

For `O=C(Nc1ccccc1)c1nc[nH]c1C(=O)O`, the values for the IC50 in data set [1], in data set [4] and in data set [6] were above 20 µM, 6 µM and above 20 µM, respectively. This molecule returned a CC50 in data set [2] above 20 µM. For the same molecule, in data set [3], the inhibition was below 50%. For the same molecule, the EC50 in data set [5] was above 20 µM.
